Screening results: PubChem BioAssay, The Scripps Research Institute Molecular Screening Center
Sampled rows, rich in hits. Any-hit rate of the full collection: about 3.3%.
5HT1E ag – 5-HT1E (human) receptor agonism | P28566 | CHO 5-HT1E Ga15 NFAT-bla reporter, FRET; 0% DMSO wells, 100% control agonist wells | activation, % at 6 µM | hit rate 0.69% among 65,000;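 active means activation above a set limit, the screen-wide mean activation plus 3 SD, cut at about 8.5% in these data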;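 further: 100% = positive control agonist at 1 µM giving full maximal response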
Jurkat viability – reduces viability or proliferation of Jurkat cells; Jurkat E6.1 viability, ATP luminescence, 48 h; inhibition, % at 4 µM; hit rate 1.2% among 56,000; AID 463;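 active means inhibition above the mean inhibition of all tested compounds plus 3 SD, cut at about 28% in these data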
5HT1a ag – agonists of human 5-HT1a serotonin receptor | hit rate 0.56% among 65,000 | activation, % at 10 µM | P08908 | AID 567 | CHO 5-HT1a Ga15 NFAT-bla reporter, FRET ratio; 0% basal, 100% maximal reference agonist;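 active means activation above the screen-wide mean activation plus 3 SD, cut at about 19% in these data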;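 further: 0% = DMSO wells and 100% = 5-CT at EC100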
Target sequence (P08908 whole entry, looked up): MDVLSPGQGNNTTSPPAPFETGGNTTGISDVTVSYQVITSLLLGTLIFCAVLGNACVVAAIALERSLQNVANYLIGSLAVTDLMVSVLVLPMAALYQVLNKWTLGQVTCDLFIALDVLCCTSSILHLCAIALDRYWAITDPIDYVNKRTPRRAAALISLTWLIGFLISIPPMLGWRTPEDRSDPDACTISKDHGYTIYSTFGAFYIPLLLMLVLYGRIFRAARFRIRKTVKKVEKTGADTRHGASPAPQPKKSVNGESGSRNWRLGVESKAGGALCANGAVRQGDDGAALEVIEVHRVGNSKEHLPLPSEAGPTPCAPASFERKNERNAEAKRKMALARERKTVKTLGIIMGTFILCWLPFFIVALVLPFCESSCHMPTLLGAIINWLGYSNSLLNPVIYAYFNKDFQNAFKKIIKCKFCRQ
HTR1E antagonist – antagonists of human 5-HT1E serotonin receptor | AID 571 | inhibition, % at 6 µM | CHO 5-HT1E Ga15 NFAT-bla reporter, FRET, antagonist | P28566 | hit rate 0.99% among 65,000;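 active means inhibition above a set limit, the mean inhibition across every tested compound plus 3 SD, cut at about 29% in these data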;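 further: signal is the 460 over 535 nm emission ratio of beta-lactamase substrate; 0% = agonist plus DMSO wells and 100% = wells without agonist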
5-HT1A blocker – 5-HT1a (human) receptor antagonism; P08908; CHO 5-HT1a Ga15 NFAT-bla reporter, antagonist mode; inhibition, % at 10 µM; hit rate 0.68% among 62,000; AID 612;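 active means inhibition above the mean of all tested compounds plus 3 SD, cut at about 43% in these data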;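 further: receptor stimulated by 5-CT agonist at 100 nM near EC80; beta-lactamase reporter measured by ratiometric fluorescence of a cleavable substrate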
HEK293 NFkB inh – lowers PMA/ionomycin-induced NF-kB signal in HEK293 cells; HEK-293 NF-kB luciferase reporter, luminescence; inhibition, % at 3 µM; hit rate 0.21% among 62,000;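 active means inhibition above the mean of all tested compounds plus 3 SD, cut at about 40% in these data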;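 further: 0% = stimulated DMSO wells and 100% = 10 µM reference inhibitor 5653914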
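Signal: luciferase luminescence; Material: HEK-293 cells with stable firefly luciferase reporter driven by four HIV NF-kB elements; Probe or stimulus: PMA with ionomycin; Replication: tested once; Times: 1 h compound pretreatment, then 16 h stimulation at 37 °C, 5% CO2; Benchmarks: DMSO and 10 µM reference inhibitor; Evaluation: per-plate % inhibition versus controls.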
* hit, by the source's call; · = no result given.

SMILES	5HT1E ag	Jurkat viability	5HT1a ag	HTR1E antagonist	5-HT1A blocker	HEK293 NFkB inh
CC1(C)CSC(=S)N1S(=O)(=O)c1ccccc1	0	-5	3	0	-6	6
CCOC(=O)N1CCC(NC(=O)CSc2cc(=O)n(C)c3ccc(Cl)cc23)CC1	0	5	-6	-9	-5	7
COc1cccc(-c2nnc3n2N=C(C(C)(C)C)CS3)c1	-1	·	-1	51*	76*	50*
CCSc1nc2sc3c(c2c(=O)n1C1CCCCC1)CCN(C)C3	0	·	5	-4	·	·
COCC(C)NC(=O)NC1(C(F)(F)F)Oc2ccc(Cl)cc2O1 (configuration not stated)	1	·	-2	5	8	20
Cc1c(C(=O)OCC(=O)c2c(N)n(CC(C)C)c(=O)n(C)c2=O)oc2ccccc12	0	2	0	7	43*	6
Cc1ccc(C)c(OCCCC(=O)Nc2ccc(N3CCOCC3)cc2)c1	1	4	26*	-13	-5	6
Cn1c(=O)c2c(nc(NCc3ccco3)n2C/C=C/c2ccccc2)n(C)c1=O	0	49*	1	23	-1	0
Clc1ccc(-c2nc3nc4ccccc4nc3n2Cc2ccco2)cc1	0	0	-3	14	22	-34
CCN1CCN(S(=O)(=O)c2cc(OCC(=O)NC3CCCCC3)c(C)cc2Cl)CC1	-1	53*	-2	4	6	24
Cc1cc(C(=O)COC(=O)c2n[nH]c3ccccc23)c(C)n1C	0	3	2	-4	9	-13
O=C1c2ccccc2NC(c2ccco2)N1O (configuration not stated)	0	-4	-3	2	2	6
Cc1c(/C=N/n2cnnc2)c2ccccc2n1CCOc1ccccc1	1	2	2	34*	-9	18
C=CCn1c(=O)c2ccccc2n2c(SCc3c(C(=O)OCC)oc4ccccc34)nnc12	0	3	1	4	-17	-12
CCOc1ccc(-n2ccnc2SCC(=O)NCc2ccc3c(c2)OCO3)cc1	0	7	-2	0	6	9
CN1CCN(C2=C(Cl)C(=O)N(C3CCCCC3)C2=O)CC1	39*	3	4	28	12	8
O=C1C2=C(Nc3ccccc3SC2c2ccco2)c2ccccc21 (configuration not stated)	0	3	-1	8	70*	17
Fc1ccccc1CSc1nnnn1-c1ccc2c(c1)OCO2	-1	10	-2	35*	22	-14
COc1cc2c(cc1OC)-c1cc(N3CCCCCC3)nc(=O)n1CC2	1	-4	1	41*	8	16
Cc1cccc(Cn2c(NCC(C)O)nc3c2c(=O)n(C)c(=O)n3C)c1 (configuration not stated)	0	39*	0	-4	-18	12
N#Cc1c(N)n(C2CCCCC2)c2nc3ccccc3nc12	7	5	25*	27	-14	4
Clc1ccc(Cn2ncc3c(NCc4ccco4)ncnc32)c(Cl)c1	0	82*	-1	39*	32	18
O=C(NCc1ccccc1)NC1(C(=O)N2CCN(c3ncccn3)CC2)CCCCC1	0	-1	-1	-1	5	15
Cc1ccc(-c2nc(-c3ccccn3)no2)cc1	0	35*	3	3	2	80*
CCOC(=O)c1cccc(N2C(N)=NC(N)=NC2(C)C)c1	0	1	-3	5	-111	14
SMILES	5HT1E ag	Jurkat viability	5HT1a ag	HTR1E antagonist	5-HT1A blocker	HEK293 NFkB inh
Cc1nnc(NCc2ccncc2)c2ccccc12	1	2	88*	-5	5	23
COc1ccc(S(=O)(=O)Nc2cc(Cl)ccc2OC)cc1	0	76*	-2	30*	19	28
COC(=O)CSc1nnc(CNC(=O)Cc2ccccc2)n1-c1ccccc1OC	-1	-4	1	-1	-2	17
CC(C)Nc1nc(C#N)nc(NC(C)C)n1	0	11	1	31*	-1	12
CCc1nn(C(C)C(=O)N2CCN(Cc3ccccc3)CC2)c(=O)c2cc3occc3n12 (configuration not stated)	16*	4	0	-10	-5	32
CCc1c(C(C)O)oc2ccc3c(C)cc(=O)oc3c12 (configuration not stated)	1	-7	2	-2	-17	19
CCC(C)NC(=O)c1ccccc1NS(=O)(=O)c1ccc(OC)c(OC)c1 (configuration not stated)	-1	-5	2	5	8	4
CCN(CCCNC(=O)CN(C)S(=O)(=O)c1ccc2c(c1)CCC(=O)N2)c1cccc(C)c1	-1	-1	0	-2	11	26
CC1=C(C(=O)OC2CCCCCCC2)C(c2ccc(O)cc2)NC(=O)N1 (configuration not stated)	0	11	-3	29*	26	22
O=C(Cn1cnc2c(cnn2-c2ccc(F)cc2)c1=O)NCc1ccco1	0	55*	-3	9	-2	-3
COc1cc2c(=O)n(-c3ccc(C)cc3)c(=O)n(CC(=O)c3ccc4c(c3)OCO4)c2cc1OC	1	-1	-1	-3	-3	-8
N[C@@H](Cc1ccc(O)c(I)c1)C(=O)O	0	·	2	-6	·	·
CCOC(=O)CN(C(=O)CSc1nnc(-c2ccc(OC)c(OC)c2)o1)c1ccc(F)cc1	0	7	22*	18	-2	3
COc1ccc(C2C(C#N)=C(N)N3C(=C2C#N)Sc2ccccc23)cc1 (configuration not stated)	0	-3	-1	-6	-6	1
Cc1cc(C)nc(Nc2nc(=O)c3ccccc3s2)n1	1	9	1	-15	62*	2
CC(OC(=O)c1cccs1)C(=O)NCc1ccco1 (configuration not stated)	16*	-3	5	-6	-10	11
COCCCNC(=O)c1ccc(CS(=O)(=O)c2ccc(OC)cc2)o1	-1	-8	0	31*	10	10
O=C(Nc1nc(-c2ccc(S(=O)(=O)N3CCCC3)cc2)cs1)c1cccs1	0	22	1	-7	3	17
O=C(CSc1nccn1-c1ccccc1)Nc1ccc2c(c1)OCO2	-1	0	-3	10	11	-1
